In brackets after ≈: the same amount, converted by molar mass.
Tests used:
[1] = test system: Mycobacterium tuberculosis; assay: Antitubercular activity against Mycobacterium tuberculosis infected in macrophages assessed as reduction in colony forming unit; type: functional
Mus musculus [2] = assay: Plasma concentration in BALB/c mouse assessed as 5-((2,8-bis(trifluoromethyl)qu inolin-4-yloxy)methyl)isoxazole-3-carboxylic acid at 400 mg/kg, po after 3 hrs; type: ADME, organism-based; parameters: dose 400 mg/kg, route oral; conditions: in vivo
[3] = Half life in BALB/c mouse at 400 mg/kg, po; type: ADME, organism-based; parameters: dose 400 mg/kg, route oral; conditions: in vivo
In short: (§1)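 Female BALB/c mice (20-22 g), groups of twelve, single oral 400 mg/kg dose as a 20 mg/mL suspension in 0.5% carboxymethyl cellulose. Retro-orbital blood at 0, 15, 30, 45, 90 and 120 min. Plasma obtained by centrifugation, then precipitated with three volumes of acetonitrile containing internal standard. Parent and metabolites quantified by LC-MS-MS using positive electrospray and selected reaction monitoring.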

Mus musculus [4] = assay: Cmax in BALB/c mouse assessed as E-Ethyl 5-[2-(4-quinolinyl)eth enyl]-3-isoxazolecarboxylate at 400 mg/kg, po; type: ADME, organism-based; parameters: dose 400 mg/kg, route oral; conditions: in vivo; in short: as §1
[5] = AUC in BALB/c mouse at 400 mg/kg, po; type: ADME, organism-based; parameters: dose 400 mg/kg, route oral; conditions: plasma; in short: as §1
Vero = assay: Cytotoxicity against african green monkey Vero cells after 72 hrs; type: cell-based; conditions: Chlorocebus sabaeus
In short: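 VERO green monkey kidney cells exposed to compound for 72 h.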

[6] = test system: Mycobacterium tuberculosis; assay: Antitubercular activity against Mycobacterium tuberculosis H37Rv at pH 6.8 by Alamar blue susceptibility assay; type: functional
In short: (§2)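 Replicating M. tuberculosis H37Rv cultures; MIC by microplate Alamar Blue assay (MABA) at pH 6.8, run as previously described.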

[7] = test system: Mycobacterium tuberculosis; assay: Antitubercular activity against Mycobacterium tuberculosis H37Rv by low oxygen recovery assay; type: functional
In short: (§3)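 Nonreplicating M. tuberculosis H37Rv cultures; MIC determined by low oxygen recovery assay (LORA), run as previously described.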

[8] = test system: Mycobacterium tuberculosis; assay: Antitubercular activity against non replicating Mycobacterium tuberculosis; type: functional; in short: as §3
[9] = Selectivity index, ratio of IC50 for Vero cells to IC50 for Mycobacterium tuberculosis H37Rv by low oxygen recovery assay; type: toxicity, cell-based; conditions: monkey, read-out: Ratio IC50
Mus musculus [10] = assay: Plasma concentration in BALB/c mouse assessed as 5-((2,8-bis(trifluoromethyl)qu inolin-4-yloxy)methyl)isoxazole-3-carboxylic acid at 400 mg/kg, po after 90 mins; type: ADME, organism-based; parameters: dose 400 mg/kg, route oral; conditions: in vivo, 1.5 h; in short: as §1
Mus musculus [11] = assay: Cmax in BALB/c mouse assessed as 2,8-bis(trifluoromethyl)quinol in-4-ol at 400 mg/kg, po; type: ADME, organism-based; parameters: dose 400 mg/kg, route oral; conditions: in vivo; in short: as §1
[12] = test system: Mycobacterium tuberculosis; assay: Antitubercular activity against replicating Mycobacterium tuberculosis; type: functional; in short: as §2
[13] = Cmax in BALB/c mouse at 400 mg/kg, po; type: ADME, organism-based; parameters: dose 400 mg/kg, route oral; conditions: in vivo; in short: as §1
[14] = Selectivity index, ratio of IC50 for Vero cells to IC50 for Mycobacterium tuberculosis H37Rv by Alamar blue susceptibility assay; type: toxicity, cell-based; conditions: monkey, read-out: Ratio IC50
Mus musculus [15] = assay: Plasma concentration in BALB/c mouse assessed as 5-((2,8-bis(trifluoromethyl)qu inolin-4-yloxy)methyl)isoxazole-3-carboxylic acid at 400 mg/kg, po after 30 mins; type: ADME, organism-based; parameters: dose 400 mg/kg, route oral; conditions: in vivo, 0.5 h; in short: as §1
Mus musculus [16] = assay: Tmax in BALB/c mouse assessed as 2,8-bis(trifluoromethyl)quinol in-4-ol at 400 mg/kg, po; type: ADME, organism-based; parameters: dose 400 mg/kg, route oral; conditions: in vivo; in short: as §1

CCOC(=O)c1cc(COc2cc(C(F)(F)F)nc3c(C(F)(F)F)cccc23)on1
EC90 [1]: 4.1 µM | Cp (Mus musculus [2]): 100 ng/mL | half-life [3]: 1.6 h | Cmax (Mus musculus [4]): 30 ng/mL | AUC [5]: 2.2 µM·h | IC50 (Vero): > 128 µM | MIC [6]: 0.9 µM (≈ 0.391 µg/mL) | MIC [7]: 12.2 µM (≈ 5.3 µg/mL) | MIC [8]: 12.2 µM (≈ 5.3 µg/mL) | selectivity ratio [9]: > 10.5 | Cp (Mus musculus [10]): 26 ng/mL | Cmax (Mus musculus [11]): 2710 ng/mL | MIC [12]: 0.9 µM (≈ 0.391 µg/mL) | Cmax [13]: 1 µM | selectivity ratio [14]: > 144 | Cp (Mus musculus [15]): 400 ng/mL | Tmax (Mus musculus [16]): 0.5 h

CCOC(=O)c1cc(C(C)(C)Oc2cc(C(F)(F)F)nc3c(C(F)(F)F)cccc23)on1
IC50 (Vero): 23 µM | MIC [6]: 6.8 µM (≈ 3.14 µg/mL) | MIC [7]: 22.1 µM (≈ 10.2 µg/mL) | selectivity ratio [9]: 1 | selectivity ratio [14]: 0.6

CCOC(=O)c1cc(CCc2cc(C(F)(F)F)nc3c(C(F)(F)F)cccc23)on1
IC50 (Vero): > 128 µM | MIC [6]: 5.7 µM (≈ 2.46 µg/mL) | MIC [7]: 12.6 µM (≈ 5.45 µg/mL) | selectivity ratio [9]: > 10.2 | selectivity ratio [14]: > 22.5

CCOC(=O)c1cc(/C=C\c2ccnc3ccccc23)on1
IC50 (Vero): > 128 µM | MIC [6]: 0.6 µM (≈ 0.177 µg/mL) | MIC [7]: 3 µM (≈ 0.883 µg/mL) | selectivity ratio [9]: > 42.7 | selectivity ratio [14]: > 213

CCOC(=O)c1cc(/C=C\c2cc(C(F)(F)F)nc3ccc(C(F)(F)F)cc23)on1
IC50 (Vero): > 128 µM

CCOC(=O)c1cc(/C=C/c2ccnc3ccccc23)on1
half-life [3]: 1.9 h | AUC [5]: 156 µM·h | IC50 (Vero): > 128 µM | MIC [6]: 0.2 µM (≈ 0.0589 µg/mL) | MIC [7]: 2.6 µM (≈ 0.765 µg/mL) | selectivity ratio [9]: > 49.2 | Cmax [13]: 61.7 µM | selectivity ratio [14]: > 640

CCOC(=O)c1cc(C(=O)Nc2cc(C(F)(F)F)nc3c(C(F)(F)F)cccc23)on1
IC50 (Vero): > 128 µM | MIC [6]: 29.5 µM (≈ 13.2 µg/mL) | MIC [7]: > 128 µM | selectivity ratio [14]: > 4.3

CCOC(=O)c1cc(/C=C/c2cc(C(F)(F)F)nc3c(C(F)(F)F)cccc23)on1
IC50 (Vero): > 128 µM | MIC [6]: 2.7 µM (≈ 1.16 µg/mL) | MIC [7]: 38.9 µM (≈ 16.7 µg/mL) | selectivity ratio [9]: > 3.3 | selectivity ratio [14]: > 47.5

CCOC(=O)c1cc(C(Oc2cc(C(F)(F)F)nc3c(C(F)(F)F)cccc23)c2ccccc2)on1 (stereo not drawn)
IC50 (Vero): > 128 µM | MIC [6]: > 128 µM | MIC [7]: > 128 µM

O=C(O)c1cc(/C=C/c2ccnc3ccccc23)on1
IC50 (Vero): > 128 µM

CCOC(=O)c1cc(C(C)Oc2cc(C(F)(F)F)nc3c(C(F)(F)F)cccc23)on1 (stereo not drawn)
IC50 (Vero): > 128 µM | MIC [6]: 4.2 µM (≈ 1.88 µg/mL) | MIC [7]: 20.7 µM (≈ 9.28 µg/mL) | selectivity ratio [9]: > 6.2 | selectivity ratio [14]: > 30.5

CCOC(=O)c1cc(CCc2ccnc3ccccc23)on1
IC50 (Vero): > 128 µM | MIC [6]: 2.7 µM (≈ 0.8 µg/mL) | MIC [7]: 22.5 µM (≈ 6.67 µg/mL) | selectivity ratio [9]: > 5.7 | selectivity ratio [14]: > 47.5

CCOC(=O)c1cc(/C=C\c2ccnc3ccc(OC)cc23)on1
IC50 (Vero): > 128 µM | MIC [6]: 1.6 µM (≈ 0.519 µg/mL) | MIC [7]: 2 µM (≈ 0.649 µg/mL) | selectivity ratio [9]: > 64 | selectivity ratio [14]: > 80

CCOC(=O)c1cc(/C=C/c2ccnc3ccc(OC)cc23)on1
IC50 (Vero): > 128 µM | MIC [6]: 0.4 µM (≈ 0.13 µg/mL) | MIC [7]: 1.1 µM (≈ 0.357 µg/mL) | selectivity ratio [9]: > 116 | selectivity ratio [14]: > 320

CCOC(=O)c1cc(/C=C/c2ccc3ncccc3c2)on1
IC50 (Vero): > 128 µM | MIC [6]: 0.9 µM (≈ 0.265 µg/mL) | MIC [7]: 9.3 µM (≈ 2.74 µg/mL) | selectivity ratio [9]: > 13.8 | selectivity ratio [14]: > 142

CCOC(=O)c1cc(-c2cc(C(F)(F)F)nc3c(C(F)(F)F)cccc23)on1
IC50 (Vero): > 128 µM | MIC [6]: 16.5 µM (≈ 6.67 µg/mL) | MIC [7]: 48.1 µM (≈ 19.4 µg/mL) | selectivity ratio [9]: > 2.7 | selectivity ratio [14]: > 7.8

CCCCC(Oc1cc(C(F)(F)F)nc2c(C(F)(F)F)cccc12)c1cc(C(=O)OCC)no1 (stereo not drawn)
IC50 (Vero): 42.7 µM | MIC [6]: 116 µM (≈ 56.8 µg/mL) | MIC [7]: 11.9 µM (≈ 5.84 µg/mL) | selectivity ratio [9]: 3.6 | selectivity ratio [14]: 0.3

CCOC(=O)c1cc(/C=C\c2ccc3ncccc3c2)on1
IC50 (Vero): > 128 µM | MIC [6]: 1.3 µM (≈ 0.383 µg/mL) | MIC [7]: 12.4 µM (≈ 3.65 µg/mL) | selectivity ratio [9]: > 10.3 | selectivity ratio [14]: > 98.4

OC(c1cc(C(F)(F)F)nc2c(C(F)(F)F)cccc12)C1CCCCN1 (stereo not drawn) [MEFLOQUINE]
IC50 (Vero): 11 µM | MIC [6]: 13 µM (≈ 4.92 µg/mL) | MIC [7]: 7 µM (≈ 2.65 µg/mL) | selectivity ratio [9]: 1.6 | selectivity ratio [14]: 0.9

CO[C@H]1/C=C/O[C@@]2(C)Oc3c(C)c(O)c4c(O)c(c(/C=N/N5CCN(C)CC5)c(O)c4c3C2=O)NC(=O)/C(C)=C\C=C\[C@H](C)[C@H](O)[C@@H](C)[C@@H](O)[C@@H](C)[C@H](OC(C)=O)[C@@H]1C [RIFAMPIN]
MIC [6]: 0.1 µM (≈ 0.0823 µg/mL) | MIC [7]: 2 µM (≈ 1.65 µg/mL) | selectivity ratio [9]: 61 | selectivity ratio [14]: 1220
